# An excerpt weighted towards active compounds, which were near 3.5% of everything screened.
# RGS4 inh: human RGS4 inhibition; HEK293 M3R/RGS4 inducible, Fluo-4 calcium flux; active compounds read high; triggered by carbachol at its EC20; B-score at 10 µM; actives 0.45% (n = 310,000);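 active means B-score, a plate-corrected calcium signal, over three deviations above library mean, with baseline fluorescence within five deviations of library mean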;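 further: RGS4 expression induced by doxycycline in cells with stable M3 receptor; B-score is computed from the integrated fluorescence ratio over baseline after carbachol; higher B-score means a larger calcium signal and so more RGS4 inhibition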
# Target sequence (P49798 whole entry, looked up): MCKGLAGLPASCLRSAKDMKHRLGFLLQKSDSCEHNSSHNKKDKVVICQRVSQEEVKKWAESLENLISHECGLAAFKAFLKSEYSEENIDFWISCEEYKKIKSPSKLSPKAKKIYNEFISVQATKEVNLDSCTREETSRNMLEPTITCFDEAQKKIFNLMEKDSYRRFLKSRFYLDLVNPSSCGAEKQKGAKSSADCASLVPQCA
# MrgX1 PAM: human MrgX1 positive allosteric modulation, primary screen; MrgX1-HEK293, Fluo-4 calcium flux, FDSS; active compounds read high; B-score at 10 µM; Q96LB2; actives 0.63% (n = 310,000); AID 588675;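 active means plate-corrected calcium response at least 3 library SD above typical, normal starting fluorescence, not activating the receptor alone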;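 further: compound read alongside a low EC10 to EC30 dose of BAM8-22 agonist; peak minus trough fluorescence over baseline measured at the second addition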
# Target sequence (Q96LB2 whole entry, looked up): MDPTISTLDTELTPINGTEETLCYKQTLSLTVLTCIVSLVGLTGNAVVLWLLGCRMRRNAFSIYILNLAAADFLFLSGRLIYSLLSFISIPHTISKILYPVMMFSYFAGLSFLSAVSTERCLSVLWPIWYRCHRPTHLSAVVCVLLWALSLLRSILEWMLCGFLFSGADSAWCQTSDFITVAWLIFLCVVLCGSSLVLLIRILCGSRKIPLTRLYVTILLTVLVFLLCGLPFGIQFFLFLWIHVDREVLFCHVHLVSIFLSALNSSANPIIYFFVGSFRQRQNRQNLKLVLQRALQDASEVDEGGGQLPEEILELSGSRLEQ
# RGS4 pot: potentiators or activators of RGS4; B-score at 10 µM; HEK293 M3R/inducible RGS4, carbachol calcium flux Fluo4; active compounds read low; actives 0.92% (n = 310,000);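 active means B-score of the integrated calcium signal more than 4 SD below the library mean, with starting fluorescence not abnormally high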;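 further: negative B-score means reduced calcium response which marks RGS4 activation or potentiation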
#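 test system = HEK293 cells with stable M3R and inducible RGS4 | schedule = recording 10 s baseline at 1 Hz, 100 s post-agonist | technique = Fluo4-AM (2 µM) calcium-flux fluorescence, kinetic read | measure = Agonist-evoked peak-minus-minimum fluorescence over baseline, integrated ratio, B score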
# MrgX1 ag: activates human MrgX1 receptor signaling. Q96LB2. MrgX1-HEK293 cells, Fluo-4 calcium fluorescence, agonist mode; active compounds read high. B-score at 10 µM. actives 0.44% (n = 310,000). AID 588627;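 active means calcium response B-score plate-corrected fluorescence ratio at least 3 library SD, with starting fluorescence B-score inside 5 SD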
#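 Material: HEK293 cells stably expressing human MrgX1 receptor | Quantity: 15,000 cells per well | Times: Cells plated overnight, dye loaded 0.5 h 37 °C, 0.5 h room temperature | Measured by: Kinetic Fluo-4 NW fluorescence of intracellular calcium | Control set: Positive and negative controls per plate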
# MrgX1 antagonist: blocks BAM8-22 activation of human MrgX1 receptor | MRGX1-HEK293 calcium flux, Fluo-4, BAM8-22 antagonism; active compounds read low | B-score at 10 µM | actives 1.3% (n = 310,000);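 active means calcium-response B-score plate-corrected more than 3 library SD below zero, starting fluorescence within 5 deviations, no agonist response on first addition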;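 further: peak minus trough fluorescence over baseline after final BAM8-22 challenge near maximal dose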
# MrgX1 ag confirm: human MrgX1 agonism, re-confirmation screen; activation, % at 10 µM; actives 78% (n = 600); MrgX1-HEK293, Fluo-4 calcium fluorescence, FDSS; shares compounds with MrgX1 ag;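 active means calcium signal rise, corrected for plate position, at least 3 library SD high, with starting brightness within 5 such deviations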
# HEK293 Ca flux: MrgX1 antagonist counter-screen hit in parental HEK293 cells | Fluo-4 calcium fluorescence, FDSS | fluorescence ratio F(max-min)/F0 at 10 µM | shares compounds with MrgX1 antagonist | AID 624111 | actives 2% (n = 4,000);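 active means duplicate-averaged calcium fluorescence ratio at least three times the standard deviation of buffer wells, a nonspecific response in parental cells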
# HEK293 Ca counter: MrgX1 allosteric activator counter-screen hit in parental HEK293 cells; shares compounds with MrgX1 antagonist; parental HEK293 calcium flux, Fluo-4 fluorescence ratio; active compounds read high; fluorescence ratio F(max-min)/F0 at 10 µM; actives 0.4% (n = 4,000);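 active means calcium fluorescence ratio, averaged over duplicates, at least 3 SD of the buffer-well ratio, meaning a nonspecific response in receptor-free cells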;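 further: untransfected parental HEK293 lacking MrgX1 used as counterscreen for MrgX1 allosteric activators; fluorescence change taken during the second addition on a kinetic imager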
# HEK293 Ca cntr2: activity in parental HEK293 cells lacking MrgX1 receptor; Fluo-4 calcium fluorescence (FDSS); active compounds read high; shares compounds with MrgX1 antagonist; actives 8.7% (n = 4,000); fluorescence ratio F(max-min)/F0 at 10 µM;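 active means calcium fluorescence ratio at least three times the spread of buffer wells, meaning a non-specific response in parental cells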
# Numbers stand for hits; - = inactive; . = no result given.
SMILES,RGS4 inh,MrgX1 PAM,RGS4 pot,MrgX1 ag,MrgX1 antagonist,MrgX1 ag confirm,HEK293 Ca flux,HEK293 Ca counter,HEK293 Ca cntr2
CCN1CCN(Cc2ccc(NC(=O)c3ccc(C)c(NC(=O)c4ccno4)c3)cc2C(F)(F)F)CC1,-,-,-,-,-,.,.,.,.
Cc1ccccc1C(=O)NNC(=O)CSc1nc2ccccc2c(=O)[nH]1,-,-,-,-,-,.,.,.,.
C/C(=N\NC(=O)c1cc2ccccc2cc1O)c1ccccn1,-,-,-,68.2,-,458.3%,-,-,109
CC(C)CC(=O)NC(=S)NNC(=O)c1ccc([N+](=O)[O-])cc1,-,-,-,81,-,280%,-,-,72
COc1ccccc1NS(=O)(=O)c1cc(C(=O)NCCC(C)C)ccc1F,-,-,-,34.5,-,313.1%,-,-,101
CCOc1ccc(C(=O)/C=C/Nc2ccc(S(=O)(=O)Nc3onc(C)c3C)cc2)cc1,-,-,-,-,-,.,.,.,.
O=C(CSc1nccc(=O)[nH]1)Nc1cccc2ccccc12,-,-,-,-,-,.,.,.,.
CCn1c(=O)n(CCc2ccccc2)c(=O)c2c3c(sc21)CCCC3,-,-,-,-,-,.,.,.,.
Cc1cc(C)nc(/N=C(\N)Nc2ccc(OCCC(C)C)cc2)n1,-,-,-,118,-,599.1%,-,-,124
Fc1ccc(-c2cc(C(F)(F)C(F)F)[nH]n2)cc1,-,-,-,41,-,212%,-,-,48
COc1ccc(CCNC(=O)CN(c2ccc(OC)c(OC)c2)S(=O)(=O)c2ccc(C)cc2)cc1,-,-,-,-,-,.,.,.,.
COc1cc2cc(CN(Cc3cccs3)C(=S)Nc3ccccc3)c(=O)[nH]c2cc1OC,-,-,-,-,-,.,.,.,.
Cc1ccc(C)c(Cn2nc(-c3cc(C)ccc3C)ccc2=O)c1,-,-,-,-,-,.,.,.,.
CCN(CC)c1ncc(C#N)c(N)n1,-,-,-,-,-,.,.,.,.
CCOC(=O)c1cc2c(ccn2C)n1Cc1ccc(C#N)cc1,-,-,-,26.5,-,132.4%,-,-,-
O=C(Cc1c2ccccc2nc2ccccc12)c1ccccc1,-,-,-,31,-,-,-,-,-
COc1ccc(CNC(=O)C(C#N)c2nc3ccccc3nc2N2CCN(C)CC2)cc1 (stereo unspecified),-,-,-,-,-,.,.,.,.
COc1ccc(C(=O)CC(=O)C(=O)Nc2ccc(Cl)cc2)cc1,-,-,-,-,-,.,.,.,.
COc1ccc(C(c2nnnn2Cc2ccccc2)N2CCN(c3ccccc3)CC2)cc1 (stereo unspecified),-,-,-,-,-,.,.,.,.
COc1ccccc1NC(=O)C(=N\O)/C(C)=N/O,-,-,-,-,-,.,.,.,.
Cc1cccc(C(=O)NC(=S)NNC(=O)c2cccs2)c1,-,-,-,173,-,647%,-,-,140
NC1=NC[C@@H](Cc2ccc(O)cc2)N1CCc1cccc(F)c1,-,-,-,31,-,171%,-,-,-
Cc1ccccc1C(=O)NNC(=S)NC(=O)c1cccs1,-,-,-,79,-,651%,-,-,130
Oc1ccc(C[C@@H]2CNCCN2CCc2cc(C(F)(F)F)cc(C(F)(F)F)c2)cc1,-,-,-,-,-,.,.,.,.
O=[N+]([O-])c1ccc(NNS(=O)(=O)c2cc(Cl)ccc2Cl)nc1,-,-,-,-,-,.,.,.,.
SMILES,RGS4 inh,MrgX1 PAM,RGS4 pot,MrgX1 ag,MrgX1 antagonist,MrgX1 ag confirm,HEK293 Ca flux,HEK293 Ca counter,HEK293 Ca cntr2
COc1ccc(Cl)cc1NC(=O)CSc1nc(=O)n(CCN(C)C)c2c1CCCC2,-,-,-,-,-,.,.,.,.
COC(=O)C1=C(CSc2nc3c(cc2C#N)CN(C)CC3)OC(N)=C(C#N)C1c1ccccc1F (stereo unspecified),-,-,-,42,-,265%,-,-,57
Cc1ccc(NC(=O)CCNS(=O)(=O)c2ccc3c(c2)CCC(=O)N3)cc1,-,-,-,-,-,.,.,.,.
O=C(O)c1ccc(/C=N/NC(=O)c2ccc(NS(=O)(=O)c3cccs3)cc2)cc1,-,-,-,-,-,.,.,.,.
CC(=O)Nc1ccc(C23CC4CC(CC(C4)C2)C3)cc1,-,-,-,-,-,.,.,.,.
NCC12CC3CC(C1)CC(c1ccc(Cl)cc1)(C3)C2,-,-,-7.2,34,-,135%,-,-,-
O=C(NCc1cccnc1)C1CCC(CNS(=O)(=O)c2cccc3nsnc23)CC1 (stereo unspecified),-,-,-,-,-,.,.,.,.
Cc1ccc(CNc2ccc3c(c2)ncn3C(C)C)cc1,-,-,-,33.2,-,352.4%,-,-,79.5
CCCOc1ccccc1Cn1c(=O)oc2ccccc21,-,-,-,-,-,.,.,.,.
CC(=O)Oc1ccc(N2C(=O)C3C4C=CC(CO)(O4)C3C2=O)cc1 (stereo unspecified),-,-,-,-,-,.,.,.,.
Cc1ccc(C)c(NC(=O)C2CC=CCC2C(=O)O)c1 (stereo unspecified),-,-,-,-,-,.,.,.,.
Cc1ccc(-c2cc(NC(=O)CCl)n(-c3ccccc3)n2)cc1,-,-,-,35.4,-,150.4%,-,-,-
Cc1cccc(NC(=O)CSc2nc3ccccc3o2)c1,-,-,-,-,-,.,.,.,.
CC1(C)CC(=O)c2c(-c3cccnc3)n[nH]c2C1,-,-,-,29,-,-,-,-,-
CCCCCN1CC(=O)N2[C@@H](Cc3c([nH]c4ccccc34)C2(C)C)C1=O,-,-,-,-,-,.,.,.,.
CC(=O)c1cnc2c(-c3ccccc3)c(-c3ccccc3)nn2c1C,-,-,-,-,-,.,.,.,.
N=c1c2c(-c3ccccc3)c(-c3ccccc3)n(Cc3ccco3)c2ncn1CCCn1ccnc1,-,-,-,-,-,.,.,.,.
NS(=O)(=O)c1ccc(NC(=O)CSc2nc3ccccc3nc2N2CCOCC2)cc1,-,-,-,-,-,.,.,.,.
CCCCNc1cc(C)nc(NCc2ccccc2)n1,-,-,-,28.7,-,240.8%,-,-,-
CCCOc1ccc(CSC(=N)N)cc1C(=O)OC,-,-,-,-,-,.,.,.,.
